Results pooled from the literature.
Compare with care: the assays were run in different laboratories.
Organism: Plasmodium falciparum
Effect on: parasite growth

| SMILES | method | strain | time | setting | IC50 |
| --- | --- | --- | --- | --- | --- |
| COc1ccc2[nH]c(-c3ccc(Cc4ccc(OC(F)(F)F)cc4)cc3)c(C)c(=O)c2c1 | – | 3D7 | – | blood stage | > 350 nM |
| COC1=CC(c2ccco2)=NC1=Cc1ccc(CCCCCCCCCC(C)O)[nH]1 (stereo not drawn) | – | D6 | – | blood stage | > 2500 nM |
| C#CCCCCCCCCC=CCC(O)CC(O)CO (stereo not drawn) | – | W2 | – | drug-resistant strain, blood stage | > 47.6 µg/mL |
| COc1cccc(N2CCN(C3=Nc4c(F)cccc4[C@H](CC(=O)O)N3c3cc(C(F)(F)F)ccc3OC)CC2)c1 | SYBR Green | – | – | blood stage | 9950 nM |
| COC1=CC(c2ccc[nH]2)=NC1=Cc1ccc(CCCCCCCCCCO)[nH]1 | – | D6 | – | blood stage | 108 nM |
| O=C(Nc1ccccc1-c1nc2c(C(=O)O)cccc2o1)c1ccccc1 | SYBR Green | – | – | blood stage | 75800 nM |
| O=C(Nc1ccc(F)cc1C(=O)O)c1ccc(-c2ccccc2)cc1 | – | NF54 | 48 h | blood stage | > 10000 nM |
| COc1cc(C)c(-c2ccc(O)c3c2C[C@@H](C)N[C@@H]3C)c2cccc(O)c12 (single isomer, unassigned) | SYBR Green | NF54 | – | blood stage | 38.4 nM |
| CO[C@H]1C[C@@H](C[C@H](C)[C@H]2CC(=O)[C@@H](C)/C=C(\C)[C@H](O)[C@H](OC)C(=O)[C@@H](C)C[C@@H](C)/C=C/C=C/C=C(\C)[C@H](OC)C[C@H]3CC[C@H](C)[C@](O)(O3)C(=O)C(=O)N3CCCC[C@@H]3C(=O)O2)CC[C@@H]1OCCO (racemic) | SYBR Green | – | – | blood stage | 1250 nM |
| CCN(CC)CCCC(C)Nc1ccnc2cc(Cl)ccc12 (stereo not drawn) | ELISA | 3D7 | – | blood stage | 7.4 nM |
| Fc1cc(F)cc(-c2nc3c(N4CCC(CN5CCN(CC(F)(F)F)CC5)CC4)nccc3[nH]2)c1 | – | NF54 | – | blood stage | < 100 nM |
| NCCN(C(=O)c1ccc(Cl)cc1Cl)c1ccc(OCc2ccc(Cl)cc2)cc1 | SYBR Green | – | – | blood stage | 2810 nM |
| Clc1ccc2c(N3CCN(CCCN4CCN(c5ccnc6cc(Cl)ccc56)CC4)CC3)ccnc2c1 | – | – | – | blood stage | 25.8 nM |
| Brc1ccc2c(c1)nc(C1CCNCC1)n2Cc1ccccc1 | – | NF54 | – | blood stage | 28 nM |
| C[C@@]12CC[C@@H](O)[C@]3(C)C4=CC(=O)OCC4=C[C@@H](OC1=O)C23 (stereo partly drawn) | – | W2 | 72 h | drug-resistant strain, blood stage | 0.67 µg/mL |
| NC1CCN(c2nc3cc(Cl)ccc3n2Cc2ccccc2)CC1 | – | NF54 | – | blood stage | 22 nM |
| C[C@@H]1CC[C@H]2[C@@H](C)C(=O)O[C@@H]3O[C@@]4(C)CC[C@@H]1[C@]32OO4 | – | D6 | 72 h | blood stage | 0.0047 µg/mL |
| CC[C@@H](C)[C@H]1O[C@@H](c2c(O)c(-c3ccccc3)cn(O)c2=O)[C@H](C)C[C@@H]1C | – | W2 | 72 h | drug-resistant strain, blood stage | 0.2 µg/mL |
| Clc1ccc2c(nc(N3CCNCC3)n2Cc2ccccc2)c1-c1ccncc1 | – | NF54 | – | blood stage | 2170 nM |
| C[C@H]1[C@@H](O)O[C@@H]2O[C@@]3(C)CC[C@H]4[C@H](C)CC[C@@H]1[C@@]24OO3 | – | 3D7 | 72 h | blood stage | 5.8 nM |
| c1ccc(Cn2c(N3CCNCC3)nc3cc(-c4ccccc4)ccc32)cc1 | – | NF54 | – | blood stage | 6960 nM |
| C[C@@H](c1cc(Cl)cc(Cl)c1)N(C)c1ncc2c(N)nc(N)nc2n1 | SYBR Green | – | – | blood stage | 8180 nM |
| C[C@@H]1CC[C@H]2[C@@H](C)C(=O)O[C@@H]3O[C@@]4(C)CC[C@@H]1[C@]32OO4 | – | W2 | – | drug-resistant strain, blood stage | 0.009 µg/mL |
| O=C(Nc1c(F)cccc1C(=O)O)c1cccc(-c2ccccc2)c1 | resazurin | NF54 | 48 h | gametocyte | > 10000 nM |
